Results from ChEMBL document CHEMBL4616716, “ONO-8430506: A Novel Autotaxin Inhibitor That Enhances the Antitumor Effect of Paclitaxel in a Breast Cancer Model” (ACS Med Chem Lett, 2020).

Experiments:
[1] = molecular target: T1, Autotaxin (Homo sapiens, UniProt Q13822); assay: Inhibition of recombinant human ATX assessed as reduction in choline release using LPC(16:0) as substrate incubated for 15 hrs
Outline: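 Recombinant human ATX with 16:0 LPC as substrate. Single-point inhibition was tested at 30 μM, and IC50 values were determined.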

[2] = Protein binding in human plasma measured after 4 hrs by LC-MS/MS analysis; assay type: ADME, cell-free; conditions: read-out: PPB (converted)
[3] = AUC in Sprague-Dawley rat at 0.5 mg/kg, po administered as single cassette dosing by LC-MS/MS analysis; assay type: ADME, organism-based; conditions: in vivo
Outline: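 Rat cassette dosing, 0.5 mg/kg oral; plasma AUC reported.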

[4] = Protein binding in rat plasma measured after 4 hrs by LC-MS/MS analysis; assay type: ADME, cell-free; conditions: read-out: PPB (converted)
[5] = molecular target: T1, Autotaxin; assay: Inhibition of LysoPLD activity of ATX in human plasma assessed as reduction in choline release using LPC(16:0) as substrate incubated for 15 hrs; assay type: cell-free
Outline: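 LysoPLD activity in human plasma with 16:0 LPC as substrate; IC50 determined.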

[6] = Metabolic stability in human hepatocytes assessed as parent compound remaining at 1 uM measured after 2 hrs by LC-MS/MS analysis; assay type: ADME, cell-based, Hepatocyte; conditions: read-out: Stability
Outline: (§1)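 Human and rat hepatocyte incubation; percent parent remaining after 2 h.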

[7] = Octanol/phosphate buffer partition coefficient, LogD of compound at pH 7.4 mixed for 1 hr using benchtop-rotator followed by further incubation for 1 hr by ESI-LC-MS/MS analysis; assay type: physicochemical
[8] = Plasma clearance in Sprague-Dawley rat at 1 mg/kg, iv by LC-MS/MS analysis; assay type: ADME, organism-based
Outline: (§2)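 Single-dose rat PK, 1 mg/kg iv and 3 mg/kg po, n = 3. Plasma clearance was taken from the iv dose. Bioavailability was calculated from the iv and oral doses.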

[9] = Oral bioavailability in Sprague-Dawley rat at 3 mg/kg by LC-MS/MS analysis; assay type: ADME, organism-based; conditions: in vivo; outline: as §2
[10] = Metabolic stability in rat hepatocytes assessed as parent compound remaining at 1 uM measured after 2 hrs by LC-MS/MS analysis; assay type: ADME, cell-based, Hepatocyte; conditions: read-out: Stability; outline: as §1
[11] = Drug metabolism in monkey hepatocytes assessed as compound isomerization by measuring conversion ratio at 1 uM incubated for 2 hrs by LC-MS/MS analysis; assay type: ADME, cell-based, Macaca mulatta, Hepatocyte; conditions: rhesus monkey, read-out: Drug metabolism
Outline: (§3)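 Hepatocytes from human, rat, dog and monkey were incubated with the trans isomer. The conversion ratio is the cis isomer concentration over the sum of cis and trans, 2 h after the start of incubation.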

[12] = Drug metabolism in human hepatocytes assessed as compound isomerization by measuring conversion ratio at 1 uM incubated for 2 hrs by LC-MS/MS analysis; assay type: ADME, cell-based, Hepatocyte; conditions: read-out: Drug metabolism; outline: as §3
[13] = Drug metabolism in rat hepatocytes assessed as compound isomerization by measuring conversion ratio at 1 uM incubated for 2 hrs by LC-MS/MS analysis; assay type: ADME, cell-based, Hepatocyte; conditions: read-out: Drug metabolism; outline: as §3
[14] = Drug metabolism in dog hepatocytes assessed as compound isomerization by measuring conversion ratio at 1 uM incubated for 2 hrs by LC-MS/MS analysis; assay type: ADME, cell-based, Canis lupus familiaris, Hepatocyte; conditions: read-out: Drug metabolism; outline: as §3
[15] = test system: MDA-MB-231; assay: Potentiation of paclitaxel-induced antitumor activity against human MDA-MB-231 cells xenografted in SCID mouse assessed as tumor growth inhibition at 30 mg/kg, po administered twice daily for 32 days in combination with paclitaxel at 20 mg/kg, ip three times weekly for 5 weeks and measured on […] (reference value: 81.5%); assay type: functional
Outline: (§4)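 MDA-MB-231 human breast tumour-bearing mice dosed orally at 30 or 100 mg/kg twice daily for 32 days. Where combined, paclitaxel was given at 20 mg/kg ip three times weekly for 5 weeks. Tumour volume was followed and reported at day 32. Tumour growth inhibition was taken from median tumour volume versus vehicle. Groups of n = 8–9 were compared by Student t test.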

[16] = Oral bioavailability in Beagle dog at 1 mg/kg administered as single dose by LC-MS/MS analysis; assay type: ADME, organism-based, Canis lupus familiaris; conditions: in vivo
[17] = Volume of distribution at steady state in Beagle dog at 0.3 mg/kg, iv administered as single dose by LC-MS/MS analysis; assay type: ADME, organism-based, Canis lupus familiaris; conditions: in vivo, read-out: Vdss
[18] = Clearance in cynomolgus monkey at 0.3 mg/kg, iv administered as single dose by LC-MS/MS analysis; assay type: ADME, organism-based, Macaca fascicularis; conditions: in vivo
[19] = molecular target: T1, Autotaxin; assay: In vivo inhibition of lysoPLD activity of ATX in SCID mouse plasma xenografted with human MDA-MB-231 cells at 100 mg/kg, po administered twice daily for 32 days in combination with paclitaxel at 20 mg/kg, ip three times weekly for 5 weeks and measured at 18 hrs post-last dose relative to control; assay type: functional, organism-based
[20] = molecular target: T1, Autotaxin; assay: In vivo inhibition of lysoPLD activity of ATX in SCID mouse plasma xenografted with human MDA-MB-231 cells at 30 mg/kg, po administered twice daily for 32 days in combination with paclitaxel at 20 mg/kg, ip three times weekly for 5 weeks and measured at 18 hrs post-last dose relative to control; assay type: functional, organism-based
[21] = Half life in cynomolgus monkey at 0.3 mg/kg, iv administered as single dose by LC-MS/MS analysis; assay type: ADME, organism-based, Macaca fascicularis; conditions: in vivo
[22] = Half life in SCID mouse at 1 mg/kg, po administered as single dose by LC-MS/MS analysis; assay type: ADME, organism-based; conditions: in vivo
[23] = Cmax in Sprague-Dawley rat at 1 mg/kg, po administered as single dose by LC-MS/MS analysis; assay type: ADME, organism-based; design: dose 1 mg/kg, route oral; conditions: in vivo
[24] = Half life in Sprague-Dawley rat at 1 mg/kg, po administered as single dose by LC-MS/MS analysis; assay type: ADME, organism-based; conditions: in vivo
[25] = test system: MDA-MB-231; assay: Potentiation of paclitaxel-induced antitumor activity against human MDA-MB-231 cells xenografted in SCID mouse assessed as tumor growth inhibition at 100 mg/kg, po administered twice daily for 32 days in combination with paclitaxel at 20 mg/kg, ip three times weekly for 5 weeks and […] (reference value: 81.5%); assay type: functional; outline: as §4
[26] = Cmax in cynomolgus monkey at 1 mg/kg, po administered as single dose by LC-MS/MS analysis; assay type: ADME, organism-based, Macaca fascicularis; design: dose 1 mg/kg, route oral; conditions: in vivo
[27] = Clearance in Beagle dog at 0.3 mg/kg, iv administered as single dose by LC-MS/MS analysis; assay type: ADME, organism-based, Canis lupus familiaris; conditions: in vivo
[28] = Volume of distribution at steady state in cynomolgus monkey at 0.3 mg/kg, iv administered as single dose by LC-MS/MS analysis; assay type: ADME, organism-based, Macaca fascicularis; conditions: in vivo, read-out: Vdss
[29] = Half life in Beagle dog at 0.3 mg/kg, iv administered as single dose by LC-MS/MS analysis; assay type: ADME, organism-based, Canis lupus familiaris; conditions: in vivo
[30] = test system: MDA-MB-231; assay: Antitumor activity against human MDA-MB-231 cells xenografted in SCID mouse assessed as tumor growth inhibition at 100 mg/kg, po administered twice daily for 32 days and […] relative to control; assay type: functional; conditions: MDA-MB-231, po, read-out: TGI; outline: as §4
[31] = Half life in Sprague-Dawley rat at 0.3 mg/kg, iv administered as single dose by LC-MS/MS analysis; assay type: ADME, organism-based; conditions: in vivo
[32] = Oral bioavailability in cynomolgus monkey at 1 mg/kg administered as single dose by LC-MS/MS analysis; assay type: ADME, organism-based, Macaca fascicularis; conditions: in vivo
[33] = Half life in Beagle dog at 1 mg/kg, po administered as single dose by LC-MS/MS analysis; assay type: ADME, organism-based, Canis lupus familiaris; conditions: in vivo
[34] = Volume of distribution at steady state in Sprague-Dawley rat at 0.3 mg/kg, iv administered as single dose by LC-MS/MS analysis; assay type: ADME, organism-based; conditions: in vivo, read-out: Vdss
[35] = Oral bioavailability in Sprague-Dawley rat at […] administered as single dose by LC-MS/MS analysis; assay type: ADME, organism-based; conditions: in vivo; outline: as §2
[36] = Cmax in SCID mouse at 1 mg/kg, po administered as single dose by LC-MS/MS analysis; assay type: ADME, organism-based; design: dose 1 mg/kg, route oral; conditions: in vivo
[37] = Cmax in Beagle dog at 1 mg/kg, po administered as single dose by LC-MS/MS analysis; assay type: ADME, organism-based, Canis lupus familiaris; design: dose 1 mg/kg, route oral; conditions: in vivo
[38] = Clearance in Sprague-Dawley rat at 0.3 mg/kg, iv administered as single dose by LC-MS/MS analysis; assay type: ADME, organism-based; conditions: in vivo

Structure (SMILES): O=C(O)CCCCC(=O)N1CCc2c(n(Cc3ccccc3)c3ncccc23)C1
- IC50 [1]: 0.24 µM

Structure (SMILES): O=C(O)CCC(=O)N1CCc2c(n(Cc3ccccc3)c3ncccc23)C1
- IC50 [1]: 5.4 µM

Structure (SMILES): O=C(CC12CCC(C(=O)O)(CC1)C2)N1CCc2c(n(Cc3ccc(F)cc3F)c3ncccc23)C1
- fraction unbound at 4 h [2]: 0.008
- AUC [3]: 0.5 µg·h/mL
- IC50 [1]: 0.011 µM
- fraction unbound at 4 h [4]: 0.061
- IC50 [5]: 0.0079 µM

Structure (SMILES): CC(C)(CCC(=O)N1CCc2c(n(Cc3cccc(F)c3)c3ncccc23)C1)CC(=O)O
- IC50 [1]: 0.024 µM

Structure (SMILES): O=C(O)CCCCC(=O)N1CCc2c(n(Cc3cccc(F)c3)c3ncccc23)C1
- IC50 [1]: 0.05 µM
- remaining at 2 h, 1 µM [6]: 29%
- logD at 1 h [7]: 0.51
- clearance [8]: 0.45 L/h/kg
- bioavailability [9]: 30%
- remaining at 2 h, 1 µM [10]: 10%

Structure (SMILES): O=C(O)c1ccc(CC(=O)N2CCc3c(n(Cc4cccc(F)c4)c4ncccc34)C2)cc1
- fraction unbound at 4 h [2]: 0.01
- IC50 [1]: 0.028 µM
- logD at 1 h [7]: 0.67

Structure (SMILES): O=C(C[C@H]1CC[C@H](C(=O)O)CC1)N1CCc2c(n(Cc3ccc(F)cc3F)c3ncccc23)C1
- fraction unbound at 4 h [2]: 0.016
- metabolised at 2 h, 1 µM [11]: 21.4%
- fraction unbound at 4 h [4]: 0.021
- logD at 1 h [7]: 1.15
- metabolised at 2 h, 1 µM [12]: 29.8%
- IC50 [5]: 0.0073 µM
- metabolised at 2 h, 1 µM [13]: 14.4%
- metabolised at 2 h, 1 µM [14]: 9%

Structure (SMILES): O=C(CC12CCC(C(=O)O)(CC1)C2)N1CCc2c(n(Cc3ccc(F)cc3)c3ncccc23)C1
- fraction unbound at 4 h [2]: 0.01
- AUC [3]: 0.842 µg·h/mL
- TGI [15]: 91.2%
- bioavailability [16]: 71.1%
- Vd [17]: 1.86 L/kg
- IC50 [1]: 0.01 µM
- fraction unbound at 4 h [4]: 0.049
- clearance [18]: 0.348 L/h/kg
- inhibition [19]: 99.3%
- inhibition [20]: 97.1%
- half-life [21]: 7.9 h
- half-life [22]: 5.4 h
- Cmax [23]: 0.261 µg/mL
- half-life [24]: 2.5 h
- TGI [25]: 95.5%
- Cmax [26]: 0.063 µg/mL
- IC50 [5]: 0.0055 µM
- clearance [27]: 0.282 L/h/kg
- Vd [28]: 2.27 L/kg
- half-life [29]: 8.9 h
- inhibition in vivo at 100 mg/kg [30]: 14.7%
- half-life [31]: 3.4 h
- bioavailability [32]: 30.8%
- half-life [33]: 5.9 h
- Vd [34]: 1.47 L/kg
- bioavailability [35]: 51.6%
- Cmax [36]: 0.124 µg/mL
- Cmax [37]: 1.67 µg/mL
- clearance [38]: 0.492 L/h/kg

Structure (SMILES): O=C(CC12CCC(C(=O)O)(CC1)CC2)N1CCc2c(n(Cc3ccc(F)cc3)c3ncccc23)C1
- fraction unbound at 4 h [2]: 0.014
- AUC [3]: 0.42 µg·h/mL
- IC50 [1]: 0.012 µM
- fraction unbound at 4 h [4]: 0.054
- IC50 [5]: 0.0061 µM
